Data set [1] has as its target T1, UDP-glucuronosyltransferase 1A3 (Homo sapiens, UniProt P35503).
T1 sequence (P35503 whole entry): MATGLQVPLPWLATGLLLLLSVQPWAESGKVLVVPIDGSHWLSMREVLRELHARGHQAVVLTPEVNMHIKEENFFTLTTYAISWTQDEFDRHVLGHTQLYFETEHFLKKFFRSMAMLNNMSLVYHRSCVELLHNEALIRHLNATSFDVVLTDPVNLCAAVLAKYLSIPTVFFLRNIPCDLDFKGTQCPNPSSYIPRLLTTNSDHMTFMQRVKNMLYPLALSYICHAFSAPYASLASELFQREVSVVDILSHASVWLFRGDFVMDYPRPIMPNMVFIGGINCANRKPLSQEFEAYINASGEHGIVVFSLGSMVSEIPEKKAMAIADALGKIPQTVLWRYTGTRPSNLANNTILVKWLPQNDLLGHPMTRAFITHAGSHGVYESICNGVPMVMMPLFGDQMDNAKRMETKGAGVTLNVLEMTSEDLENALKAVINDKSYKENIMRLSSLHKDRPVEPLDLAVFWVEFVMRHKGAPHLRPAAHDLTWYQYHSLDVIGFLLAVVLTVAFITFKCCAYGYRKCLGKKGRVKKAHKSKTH
Briefly: Activity of human UGT1A3 expressed in HEK293 cells assessed as enzyme-mediated diclofenac acyl-beta-D-glucuronide formation at 0.1 mM measured at 24 hrs by LC-MS/MS analysis. It counts as ADME, cell-based. As to conditions: hek293, 24 h, 100 µM; call rule not given here. The method in brief:
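HEK293 stably expressing human UGT1A3 (G418-selected), 2 x 10^5 cells/well in 1 mL DMEM with 0.5% FBS, exposed immediately to drug for 6, 12 or 24 h; DMSO ≤0.1% final. Cells and medium separated by centrifugation, cell fraction resuspended in PBS; aliquots mixed 1:1 with methanol/acetic acid (100:1), spun, supernatant analysed by LC-MS/MS. Triplicate determinations, mean ± SD.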

Data set [2] deals with T2, UDP-glucuronosyltransferase 1A4 (Homo sapiens, UniProt P22310).
T2 sequence (P22310 whole entry): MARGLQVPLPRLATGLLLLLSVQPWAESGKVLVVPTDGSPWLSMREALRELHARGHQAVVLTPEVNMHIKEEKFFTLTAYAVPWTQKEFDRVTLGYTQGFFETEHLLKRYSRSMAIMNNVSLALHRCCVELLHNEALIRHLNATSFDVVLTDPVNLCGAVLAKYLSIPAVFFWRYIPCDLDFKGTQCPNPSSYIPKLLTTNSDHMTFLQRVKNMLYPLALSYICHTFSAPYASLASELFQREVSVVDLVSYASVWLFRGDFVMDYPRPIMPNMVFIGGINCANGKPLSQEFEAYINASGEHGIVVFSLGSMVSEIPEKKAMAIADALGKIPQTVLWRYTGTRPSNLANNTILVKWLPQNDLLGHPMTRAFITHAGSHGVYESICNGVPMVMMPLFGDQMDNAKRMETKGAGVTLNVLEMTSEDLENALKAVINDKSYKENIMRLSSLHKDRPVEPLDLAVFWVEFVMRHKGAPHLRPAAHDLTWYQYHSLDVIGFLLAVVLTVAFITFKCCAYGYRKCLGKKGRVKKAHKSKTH
Briefly: Activity of human UGT1A4 expressed in HEK293 cells assessed as enzyme-mediated diclofenac acyl-beta-D-glucuronide formation at 0.1 mM measured at 24 hrs by LC-MS/MS analysis. The format is ADME, cell-based. Conditions: hek293, 24 h, 100 µM. In a few lines: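 HEK293 stably expressing human UGT1A4, 2 x 10^5 cells/well in DMEM with 0.5% FBS, drug exposure 6–24 h, DMSO ≤0.1% final. Acyl glucuronide in cell fraction and medium measured by LC-MS/MS after methanol/acetic acid (100:1) precipitation and centrifugation. Triplicate determinations.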

Data set [3] deals with HEK293. Briefly: Cytotoxicity against HEK293 cells expressing UGT1A3 assessed as decrease in cell viability by measuring intracellular ATP content at 0.1 mM by CellTiter-Glo luminescent assay. As to conditions: human, hek293, 100 µM; TDE = time-dependent effect. The format is ADME, cell-based. The method in brief:
(§1)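 UGT1A3 or UGT1A4 stable HEK293 cells, 2 x 10^4 cells/well in 0.1 mL DMEM with 0.5% FBS, drug for 6, 12 or 24 h. Viability from intracellular ATP via CellTiter-Glo luminescence, expressed as percent of control cells. Mean ± SD of triplicates.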
On the technique in general: In ATP-based viability assays light output follows the ATP content of the culture.

The test system of data set [4] is HEK293. The data set is described as follows: Cytotoxicity against HEK293 cells expressing UGT1A4 assessed as decrease in cell viability by measuring intracellular ATP content at 0.1 mM by CellTiter-Glo luminescent assay. It counts as ADME, cell-based. Conditions: human, hek293, 100 µM; TDE = time-dependent effect. In a few lines: as §1
In data set [5] the test system is HEK293. The data set is described as follows: Genotoxicity in HEK293 cells expressing UGT1A3 assessed as DNA strand breaks at 0.1 mM after 24 hrs by comet assay. It counts as toxicity, cell-based. Conditions: human, hek293, 24 h, 100 µM. The method in brief:
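HEK293 cells stably expressing UGT1A3, seeded 24 h before treatment and exposed 24 h in 0.5% FBS DMEM (vehicle 0.1% DMSO). Alkaline comet assay: low-melting agarose embedding, lysis pH 10 for 1 h at 4°C, 30 min unwinding in NaOH/EDTA, electrophoresis 300 mA for 20 min, ethidium bromide stain. Tail extent moment scored on 150-180 cells over more than 3 experiments, median (IQR).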

Data set [6] concerns HEK293. Briefly: Cytotoxicity against HEK293 cells expressing UGT assessed as LDH leakage at 0.1 mM after 6 to 24 hrs by spectrophotometric analysis relative to total cell LDH level. It counts as ADME, cell-based. Conditions: human, hek293, 100 µM. The method in brief:
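Stable UGT-expressing or mock HEK293 lines in DMEM with 0.5% FBS, 2 x 10^4 cells/well, drug for 6, 12 or 24 h. LDH released into medium read at 490 nm (690 nm reference); percentage calculated against maximum release from control cells lysed with 1% Triton X-100.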
In general terms: LDH in the medium is a marker of cell lysis.

For data set [7], the system named is HEK293. Briefly: Cytotoxicity against HEK293 cells expressing UGT1A3 assessed as decrease in cell viability at 0.1 mM measured at 24 hrs by MTT assay. The format is ADME, cell-based. As to conditions: human, hek293, 24 h, 100 µM.
Data set [8] has as its system HEK293. The data set is described as follows: Cytotoxicity against HEK293 cells expressing UGT1A4 assessed as decrease in cell viability at 0.1 mM by MTT assay. It counts as ADME, cell-based. As to conditions: human, hek293, 100 µM; TDE = time-dependent effect. For orientation: Formazan colour is commonly taken as a measure of viable cells.
Data set [9] has as its system HEK293. The data set is described as follows: Cytotoxicity against HEK293 cells expressing UGT assessed as decrease in cell viability at 0.1 mM measured up to 72 hrs by MTT assay. The format is ADME, cell-based. Conditions: human, hek293, 72 h, 100 µM. The method in brief:
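Mock and UGT1A3/UGT1A4 stable HEK293 cells given drug for up to 72 h; viability measured by WST-8-based MTT assay.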

Data set [10] relates to HEK293. The data set is described as follows: Cytotoxicity against HEK293 cells expressing UGT1A3 assessed as decrease in cell viability at 0.1 mM by MTT assay. The format is ADME, cell-based. As to conditions: human, hek293, 100 µM; TDE = time-dependent effect.
Data set [11] deals with HEK293. The data set is described as follows: Cytotoxicity against mock transfected HEK293 cells assessed as decrease in cell viability by measuring intracellular ATP content at 0.1 mM by CellTiter-Glo luminescent assay. The format is cell-based. As to conditions: human, hek293, 100 µM; TDE = time-dependent effect. The method in brief:
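Mock-transfected HEK293 cells seeded at 2 x 10^4 cells/well in DMEM with 0.5% FBS, drug added at once and incubated 6, 12 or 24 h. Viability read either by WST-8 (CCK-8) formazan absorbance at 450 nm or by intracellular ATP luminescence (CellTiter-Glo), as percent of control cells; mean ± SD of triplicates. Final DMSO ≤0.1%.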

The subject of data set [12] is HEK293. Briefly: Cytotoxicity against mock transfected HEK293 cells assessed as decrease in cell viability at 0.1 mM […]. Conditions: human, hek293, 100 µM; TDE = time-dependent effect. It counts as cell-based.
The test system of data set [13] is Hepatocyte. Briefly: Cellular uptake in human hepatocytes at 0.1 mM measured at 6 hrs by LC-MS/MS analysis in absence of acyl glucuronidation inhibitor (-)-borneol. Conditions: 100 µM. It counts as ADME, cell-based. The method in brief: (§2)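 Cryopreserved pooled human hepatocytes on collagen-coated wells, 2 × 10^5 cells/well in HCM medium with 0.5% FBS, preincubated 30 min with or without 1 mM (-)-borneol, then drug for 6 h; DMSO ≤0.2% final. Parent drug in cell fraction measured by LC-MS/MS after methanol/acetic acid extraction. Mean ± SD of triplicates.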

The test system of data set [14] is Hepatocyte. Briefly: Cellular uptake in human hepatocytes at 0.1 mM measured at 6 hrs by LC-MS/MS analysis in presence of acyl glucuronidation inhibitor (-)-borneol. As to conditions: 100 µM. It counts as ADME, cell-based. The method in brief:
as §2

Bounds are passed on as bounds.

In the case of `O=C([O-])Cc1ccccc1Nc1c(Cl)cccc1Cl.[Na+]` [DICLOFENAC SODIUM], the Drug metabolism entry in data set [1] is reported as “metabolite_detected”; in data set [2], “metabolite_not_detected”. Moreover, the Activity entry in data set [3] was “tde”; in [4], “tde”; in data set [5], “Non-toxic”; in data set [6], less than 5.4%; in data set [7] it was “Non-toxic”; in [8] it was “tde”. Besides, the Activity result in data set [9] was “Non-toxic”; in data set [10], “tde”; in [11], “tde”; in data set [12], “tde”. Besides, the Drug uptake entry in [13] and in data set [14] was “Active” each time.

The record behind these values is ChEMBL document CHEMBL3526116, “Toxicological evaluation of acyl glucuronides of nonsteroidal anti-inflammatory drugs using human embryonic kidney 293 cells stably expressing human UDP-glucuronosyltransferase and human hepatocytes” (Drug Metab Dispos, 2011).
